According to PubChem BioAssay:
Active and inactive are the calls of the source.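 Rule for the calls, unless noted: active = viability at or below 10% of carrier control in both of two separate runs; inconclusive = viability at or below 10% in only one of the two runs; inactive = the rest.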

Legend:
[1] = reduced viability of SK-BR-3 breast cancer cells – cell-based, 24 h, human, pilot screen (AID 572); conditions: SK-BR-3 viability, CellTiter-Glo luminescence, at 10 µM, stronger effect = lower value;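 note: compound exposure lasted between 18 and 24 h rather than exactly 24 h; 100% = carrier-treated control wells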
[2] = HUVEC growth inhibition – cell-based, human, primary screen (AID 575;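 active = viability at or below 30% in both replicate assays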;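 note: 100% = median of untreated cell wells with 0.1% DMSO on each plate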); conditions: HUVEC proliferation, CellTiter-Glo luminescence, 72 h; at 10 µM; stronger effect = lower value
Method in brief: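 Timing: 72 h treatment at 37 °C; material: HUVEC primary cells; technique: CellTiter-Glo luminescence measuring cellular ATP; controls: vehicle and MePR control wells; measure: percent of median DMSO-control luminescence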

[3] = H69AR cell proliferation blockers – human, duplicate replicates, primary screen (AID 580;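 active = viability at or under a set limit in both replicates, limit being median viability minus 3 SD, cut at about 48% in these data, passing the limit was not always enough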;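 note: 100% = mean luminescence of untreated wells and 0% = no signal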); conditions: H69AR lung tumor cells viability, ATP luminescence, 72 h; at 10 µM; stronger effect = lower value
[4] = MRP1 drug-resistance reversers in H69AR cells – cell-based, doxorubicin co-treatment, pilot screen (AID 601;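 active = viability loss from added drug above about 55%, and viability with drug at most 40%, in both replicates, limit read from the data, passing the limit was not always enough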); conditions: CellTiter-Glo, 72 h, at 10 µM; for differential viability (reversal): stronger effect = higher value
[5] = yeast transport mutant growth inhibition pilot in 384-well plates, post-Golgi transport modulator project (AID 636; in the data active = inhibition above about 31%); conditions: absorbance 615 nm, about 18 h, stronger effect = higher value
[6] = growth suppression of yeast trafficking mutant, preliminary HTS, modulators of trafficking downstream of Golgi apparatus project, 1536-format plate, OD 615 nm (AID 637; in the data active = inhibition above about 30%); conditions: yeast transport mutant growth, absorbance 615 nm, 18 h; stronger effect = higher value
[7] = H69AR cells + 2 uM doxorubicin, measured here: viability with 2 uM doxorubicin, stronger effect = lower value
[8] = H69AR cells, compound alone cytotoxicity

Row | SMILES | viability [1] | viability [2] | viability [3] | differential viability (reversal) ([4]; H69AR cells + 2 uM doxorubicin) | viability [4, 7] | viability [4, 8] | inhibition [5] | inhibition [6]
1 | CCn1c(SCC(=O)NC)nnc1C(C)C | 97% (inactive) | 123% (inactive) | 94.8% (inactive) | 8.98% (inactive) | 85.8% | 94.8% | -7.3% (inactive) | -4.91% (inactive)
2 | O=C1NC(c2cccnc2)C(C(=O)c2cccs2)C(O)(C(F)(F)F)N1 (stereo not drawn) | 116% (inactive) | 113% (inactive) | 103% (inactive) | 4.9% (inactive) | 97.7% | 103% | -0.27% (inactive) | -0.18% (inactive)
3 | O=C(NC1CCCC1)C(NS(=O)(=O)c1cccc2nsnc12)c1ccccc1 (stereo not drawn) | 116% (inactive) | 103% (inactive) | 79% (inactive) | -2.47% (inactive) | 81.5% | 79% | -8.08% (inactive) | 8.18% (inactive)
4 | CCCC1(CCC)NC(=O)NC1=O | 121% (inactive) | 94.7% (inactive) | 98.2% (inactive) | 0.09% (inactive) | 98.1% | 98.2% | -0.26% (inactive) | 0.66% (inactive)
5 | O=C(CN1C(=O)c2cccc3cccc1c23)Nc1ccccc1C(=O)NCc1ccco1 | 89% (inactive) | 108% (inactive) | 78.9% (inactive) | -2.93% (inactive) | 81.8% | 78.9% | -1.49% (inactive) | -8.67% (inactive)
6 | O=C(COC(=O)c1cnccn1)Nc1ccc2c(c1)OCO2 | 130% (inactive) | 82% (inactive) | 91.6% (inactive) | 2.88% (inactive) | 88.7% | 91.6% | 0.65% (inactive) | 2.46% (inactive)
7 | CCn1c(Cc2ccccc2)nnc1SCC(=O)Nc1cc(C)on1 | 109% (inactive) | 114% (inactive) | 98.7% (inactive) | 7.78% (inactive) | 91% | 98.7% | -5.06% (inactive) | -2.95% (inactive)
8 | Cn1c(=O)cc(SCC(=O)NCc2cccnc2)c2ccccc21 | 92% (inactive) | 109% (inactive) | 92.7% (inactive) | 8.73% (inactive) | 83.9% | 92.7% | -6.8% (inactive) | -1.82% (inactive)
9 | O=C(NCc1ccco1)c1cccc(S(=O)(=O)N2CCCCC2)c1 | 110% (inactive) | 99.3% (inactive) | 90.9% (inactive) | -5.04% (inactive) | 96% | 90.9% | 4.66% (inactive) | 8.73% (inactive)
10 | CSc1ccccc1NC(=O)CN(c1ccccc1)S(=O)(=O)N(C)C | 83% (inactive) | 98.3% (inactive) | 87.7% (inactive) | 2.04% (inactive) | 85.7% | 87.7% | -8.49% (inactive) | 0.18% (inactive)
11 | COC(=O)c1ccccc1NC(=O)C1CCN(S(=O)(=O)c2cc(C)ccc2OC)CC1 | 78% (inactive) | 78.9% (inactive) | 79.1% (inactive) | -13.2% (inactive) | 92.3% | 79.1% | -11.1% (inactive) | 0.48% (inactive)
12 | COc1ccc(S(=O)(=O)Nc2ccccc2SC)cc1C | 94% (inactive) | 87.8% (inactive) | 87% (inactive) | -8.52% (inactive) | 95.5% | 87% | -6.99% (inactive) | 0% (inactive)
13 | CCOc1cc(C(=O)N(C)Cc2cc3cc(OC)ccc3[nH]c2=O)cc(OCC)c1OCC | 88% (inactive) | 114% (inactive) | 95.1% (inactive) | -1.01% (inactive) | 96.2% | 95.1% | -4.46% (inactive) | 17.3% (inactive)
14 | CCOC(=O)c1c(C)oc2ccc(NS(=O)(=O)c3ccc4c5c(cccc35)C(=O)N4)cc12 | 103% (inactive) | 76.9% (inactive) | 83.9% (inactive) | 0.75% (inactive) | 83.1% | 83.9% | -7.53% (inactive) | 5.27% (inactive)
15 | CCOc1ccc2nc(SCC(=O)Nc3ncccn3)[nH]c2c1 | 92% (inactive) | 97.4% (inactive) | 105% (inactive) | 18.1% (inactive) | 86.6% | 105% | -1.62% (inactive) | 3.45% (inactive)
16 | O=C1NC(=O)C(c2ccccc2)(c2ccccc2)N1 | 111% (inactive) | 75.6% (inactive) | 98% (inactive) | 7.3% (inactive) | 90.7% | 98% | 2.86% (inactive) | -1% (inactive)
17 | Cc1cccc(-n2c(SCc3cc(=O)n4ccsc4n3)nc3ccccc32)c1 | 93% (inactive) | 66.1% (inactive) | 78.5% (inactive) | -9.64% (inactive) | 88.1% | 78.5% | 3.01% (inactive) | 40% (active)
18 | COc1cc(C2c3c(oc4c(C)cc(C)cc4c3=O)C(=O)N2Cc2cccnc2)ccc1O (stereo not drawn) | 78% (inactive) | 69.1% (inactive) | 80.2% (inactive) | 2.59% (inactive) | 77.6% | 80.2% | 0.13% (inactive) | 2.42% (inactive)

Row | SMILES | viability [1] | viability [2] | viability [3] | differential viability (reversal) ([4]; H69AR cells + 2 uM doxorubicin) | viability [4, 7] | viability [4, 8] | inhibition [5] | inhibition [6]
19 | COc1ccc(/C=N/n2c(SC)nnc2-c2ccccc2)cc1C | 116% (inactive) | 75.5% (inactive) | 20.7% (active) | -58.1% (inactive) | 78.8% | 20.7% | 0.93% (inactive) | 9.27% (inactive)
20 | COc1cc(NC2c3ccccc3C(=O)N2c2ccc(C)cn2)cc(OC)c1OC (stereo not drawn) | 90.5% (inactive) | 85.5% (inactive) | 88.7% (inactive) | 3.73% (inactive) | 85% | 88.7% | -1.41% (inactive) | 1.17% (inactive)
21 | COc1ccc(CN2C(=O)[C@@H]3C(c4ccc(F)cc4)=NO[C@@H]3C2=O)cc1 | 91% (inactive) | 114% (inactive) | 89.1% (inactive) | 3.49% (inactive) | 85.6% | 89.1% | -6.62% (inactive) | 1.64% (inactive)
22 | CCOC(=O)C(C#N)C(c1cccnc1)c1c(C)[nH][nH]c1=O (stereo not drawn) | 77% (inactive) | 107% (inactive) | 105% (inactive) | 9.4% (inactive) | 95.7% | 105% | -7.43% (inactive) | 4% (inactive)
23 | C[C@H](CCC(=O)O)[C@H]1CC[C@H]2[C@@H]3C(=O)C[C@@H]4CC(=O)CC[C@]4(C)[C@H]3CC(=O)[C@]12C | 128% (inactive) | 88.9% (inactive) | 96% (inactive) | -6.55% (inactive) | 102% | 96% | 0.65% (inactive) | -0.83% (inactive)
24 | COc1nc(C)ccc1-c1noc(-c2ccncc2)n1 | 101% (inactive) | 86.5% (inactive) | 95.1% (inactive) | 11.4% (inactive) | 83.6% | 95.1% | -8.22% (inactive) | 1.45% (inactive)
25 | CC(=O)Nc1ccc(S(=O)(=O)N(C2=NCC(C)S2)c2ccccc2)cc1 (stereo not drawn) | 85% (inactive) | 80.3% (inactive) | 91.7% (inactive) | 1.89% (inactive) | 89.8% | 91.7% | -2.47% (inactive) | -4.35% (inactive)
26 | CC(C)(C)n1ncc2c(=O)n(CC(=O)NCc3ccccc3)cnc21 | 90% (inactive) | 54.7% (inactive) | 15.5% (active) | -48.5% (inactive) | 63.9% | 15.5% | -1.2% (inactive) | -1.27% (inactive)
27 | Cc1c(C(=O)NCc2ccoc2)oc2ccc3c(c12)C(=O)CC(C)(C)O3 | 129% (inactive) | 75.1% (inactive) | 76.2% (inactive) | -2.74% (inactive) | 78.9% | 76.2% | -0.52% (inactive) | 3.77% (inactive)
28 | CS(=O)(=O)NCC(c1cccnc1)N1CCN(c2ccc(F)cc2)CC1 (stereo not drawn) | 107% (inactive) | 113% (inactive) | 92.2% (inactive) | 0.865% (inactive) | 91.3% | 92.2% | -1.89% (inactive) | -3.45% (inactive)
29 | CC(=O)Nc1nc2c(c3c1c(=O)oc1ccccc13)CC(C)CC2 (stereo not drawn) | 123% (inactive) | 85.1% (inactive) | 92.1% (inactive) | 4.96% (inactive) | 87.1% | 92.1% | -1.04% (inactive) | -2.79% (inactive)
30 | CCC(CCC(=O)Nc1cccc(C(=O)O)c1)C(=O)O (stereo not drawn) | 62% (inactive) | 107% (inactive) | 103% (inactive) | 2.19% (inactive) | 101% | 103% | -0.82% (inactive) | 2.36% (inactive)
31 | COCCNC(=S)c1ccc(OC)cc1 | 118% (inactive) | 112% (inactive) | 86% (inactive) | 8.94% (inactive) | 77.1% | 86% | -8.27% (inactive) | 5.27% (inactive)
32 | CC(C)CC(c1nnnn1C(C)(C)C)N1CCN(C2CCCC2)CC1 (stereo not drawn) | 101% (inactive) | 96.6% (inactive) | 95.2% (inactive) | 10.4% (inactive) | 84.8% | 95.2% | -7.33% (inactive) | 2.91% (inactive)
33 | COCCCN1C(=O)C(O)=C(C(C)=O)C1c1ccccn1 (stereo not drawn) | 106% (inactive) | 102% (inactive) | 86.6% (inactive) | 0.675% (inactive) | 85.9% | 86.6% | -3.73% (inactive) | -1.45% (inactive)
34 | COc1ccc(-c2nsc(SCC(=O)Nc3cc(C)on3)n2)cc1 | 79% (inactive) | 79.4% (inactive) | 84.8% (inactive) | -5.36% (inactive) | 90.2% | 84.8% | -5.07% (inactive) | 3.09% (inactive)
35 | C=CCn1c(SCC#N)nc2c(c1=O)C(C)(C)Cc1ccccc1-2 | 104% (inactive) | 76.2% (inactive) | 78.8% (inactive) | -6.17% (inactive) | 85% | 78.8% | -5.62% (inactive) | 3.71% (inactive)
36 | NC(CO)C(=O)NNCc1ccc(O)c(O)c1O (stereo not drawn) | 97% (inactive) | 82.9% (inactive) | 98.7% (inactive) | 8.12% (inactive) | 90.5% | 98.7% | -3.51% (inactive) | -2.67% (inactive)
